Results as given in ChEMBL document CHEMBL1240376, “Characterization of small ColE-like plasmids mediating widespread dissemination of the qnrB19 gene in commensal enterobacteria” (2010).
Values after ≈ are worked out from the molar mass of the structure shown.

Legend:
Type in all cases: functional
Escherichia coli [1] = assay: Antibacterial activity against tetracycline trimethoprim sulfamethoxazole kanamycin-resistant Escherichia coli isolate C14-9 carrying qnrB19 gene
Outline: (§1)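 MICs determined by broth microdilution following CLSI guidelines, with E. coli ATCC 25922 as quality-control strain in every run. Disk diffusion susceptibility was also performed per CLSI.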

Escherichia coli [2] = assay: Antibacterial activity against ampicillin sulfamethoxazole streptomycin kanamycin-resistant Escherichia coli isolate V6-9 carrying qnrB19 gene; outline: as §1
Escherichia coli [3] = assay: Antibacterial activity against ampicillin tetracyclin streptomycin kanamycin-resistant Escherichia coli isolate V32-1 carrying qnrB19 gene; outline: as §1
Escherichia coli [4] = assay: Antibacterial activity against Escherichia coli HB101; outline: as §1
Escherichia coli [5] = assay: Antibacterial activity against tetracycline sulfamethoxazole streptomycin kanamycin-resistant Escherichia coli isolate M66-6 carrying qnrB19 gene; outline: as §1
Escherichia coli [6] = assay: Antibacterial activity against ampicillin tetracycline trimethoprim sulfamethoxazole streptomycin-resistant Escherichia coli isolate Y6-7 carrying qnrB19 gene; outline: as §1

**Q.** What does the source list for `C[C@H]1COc2c(N3CCN(C)CC3)c(F)cc3c(=O)c(C(=O)O)cn1c23.C[C@H]1COc2c(N3CCN(C)CC3)c(F)cc3c(=O)c(C(=O)O)cn1c23.O` [LEVOFLOXACIN]?
**A.** MIC (Escherichia coli [1]): 0.25 mg/L; MIC (Escherichia coli [2]): 0.25 mg/L; MIC (Escherichia coli [3]): 0.25 mg/L; MIC (Escherichia coli [4]): 0.0075 mg/L

**Q.** For `CCn1cc(C(=O)O)c(=O)c2ccc(C)nc21` [NALIDIXIC ACID], which MIC (Escherichia coli [5]) is on record?
**A.** The MIC was 16 mg/L (≈ 68.9 µM).

**Q.** What about the MIC (Escherichia coli [6]) of the same molecule?
**A.** Its MIC is 16 mg/L (≈ 68.9 µM).

**Q.** What about the MIC (Escherichia coli [1]) of the same molecule?
**A.** The MIC was 32 mg/L (≈ 138 µM).

**Q.** What about the MIC (Escherichia coli [2]) of the same molecule?
**A.** Its MIC is 32 mg/L (≈ 138 µM).

**Q.** What about the MIC (Escherichia coli [3]) of the same molecule?
**A.** Its MIC is 32 mg/L (≈ 138 µM).

**Q.** And the MIC (Escherichia coli [4])?
**A.** Its MIC is 4 mg/L (≈ 17.2 µM).

**Q.** How did the MIC (Escherichia coli [5]) turn out when `CCn1cc(C(=O)O)c(=O)c2cc(F)c(N3CCNCC3)cc21` [NORFLOXACIN] was run?
**A.** The MIC was 0.25 mg/L (≈ 0.783 µM).

**Q.** What about the MIC (Escherichia coli [6]) of the same molecule?
**A.** The MIC was 0.25 mg/L (≈ 0.783 µM).

**Q.** And the MIC (Escherichia coli [1])?
**A.** Its MIC is 0.5 mg/L (≈ 1.57 µM).

**Q.** And the MIC (Escherichia coli [2])?
**A.** The MIC was 0.5 mg/L (≈ 1.57 µM).

**Q.** And the MIC (Escherichia coli [3])?
**A.** Its MIC is 0.25 mg/L (≈ 0.783 µM).

**Q.** And the MIC (Escherichia coli [4])?
**A.** Its MIC is 0.003 mg/L (≈ 0.00939 µM).
